Each block holds one compound with its values, some of them ahead of it. Calls of active or inactive are those of the source. The rule behind the calls is not given here.
Columns and labels:
[1] = system: BaF3; assay: Inhibition of EGFR-C797S/T790M/L858R mutant in mouse BaF3 cells assessed as inhibition of EGFR phosphorylation at 10 to 1000 nM incubated for 6 hrs by Western blotting analysis; assay type: cell-based; conditions: dose 10-1000 nM
Outline: (§1)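 Ba/F3 cells expressing EGFR-L858R-series mutants treated with inhibitors for 6 h. SDS lysates quantified by BCA, run on SDS-PAGE and blotted to PVDF. Probed for phospho-EGFR (Tyr1068), total EGFR and downstream phospho-proteins.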

[2] = system: BaF3; assay: Inhibition of EGFR-C797S/T790M/L858R mutant in mouse BaF3 cells assessed as inhibition of S6 phosphorylation at 10 to 1000 nM incubated for 6 hrs by Western blotting analysis; assay type: cell-based; conditions: dose 10-1000 nM; outline: as §1
[3] = system: BaF3; assay: Inhibition of EGFR-C797S/T790M/L858R mutant expressed in mouse BaF3 cells assessed as inhibition of ERK phosphorylation at 10 to 1000 nM incubated for 6 hrs by Western blotting analysis; assay type: cell-based; conditions: dose 10-1000 nM; outline: as §1
[4] = system: BaF3; assay: Inhibition of EGFR-C797S/T790M/L858R mutant expressed in mouse BaF3 cells assessed as inhibition of Akt phosphorylation at 10 to 1000 nM incubated for 6 hrs by Western blotting analysis; assay type: cell-based; conditions: dose 10-1000 nM; outline: as §1
[5] = system: BaF3; assay: Inhibition of EGFR-T790M/del19 mutant in mouse BaF3 cells assessed as inhibition of EGFR phosphorylation at 10 to 1000 nM incubated for 6 hrs by Western blotting analysis; assay type: cell-based; conditions: dose 10-1000 nM
Outline: (§2)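 Ba/F3 cells carrying the stated EGFR mutant were made IL-3-independent after 1 week of 7 µM blasticidin selection. They were grown in low-glucose DMEM with 10% FBS and exposed to inhibitor for 6 h. Cells were washed in cold PBS, lysed in SDS buffer (100 mM Tris, 1% SDS, 10% glycerol) and boiled 5 min. Protein was measured by BCA, run on SDS-PAGE, transferred to PVDF, blocked in 5% BSA or milk/TBS-T, and immunoblotted.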

[6] = system: BaF3; assay: Inhibition of EGFR-C797S/T790M/del19 mutant in mouse BaF3 cells assessed as reduction in ERK phosphorylation incubated for 6 hrs by Western blotting analysis; assay type: cell-based
[7] = system: BaF3; assay: Inhibition of EGFR-del19 mutant in mouse BaF3 cells assessed as inhibition of ERK phosphorylation at 10 to 1000 nM incubated for 6 hrs by Western blotting analysis; assay type: cell-based; conditions: dose 10-1000 nM; outline: as §2
[8] = system: Epidermal growth factor receptor (Homo sapiens), P00533 [UNDEFINED MUTATION]; conditions: MGH121, dose 10-1000 nM
Epidermal growth factor receptor (Homo sapiens), P00533 [UNDEFINED MUTATION], sequence (P00533 whole entry, looked up, stated change not applied): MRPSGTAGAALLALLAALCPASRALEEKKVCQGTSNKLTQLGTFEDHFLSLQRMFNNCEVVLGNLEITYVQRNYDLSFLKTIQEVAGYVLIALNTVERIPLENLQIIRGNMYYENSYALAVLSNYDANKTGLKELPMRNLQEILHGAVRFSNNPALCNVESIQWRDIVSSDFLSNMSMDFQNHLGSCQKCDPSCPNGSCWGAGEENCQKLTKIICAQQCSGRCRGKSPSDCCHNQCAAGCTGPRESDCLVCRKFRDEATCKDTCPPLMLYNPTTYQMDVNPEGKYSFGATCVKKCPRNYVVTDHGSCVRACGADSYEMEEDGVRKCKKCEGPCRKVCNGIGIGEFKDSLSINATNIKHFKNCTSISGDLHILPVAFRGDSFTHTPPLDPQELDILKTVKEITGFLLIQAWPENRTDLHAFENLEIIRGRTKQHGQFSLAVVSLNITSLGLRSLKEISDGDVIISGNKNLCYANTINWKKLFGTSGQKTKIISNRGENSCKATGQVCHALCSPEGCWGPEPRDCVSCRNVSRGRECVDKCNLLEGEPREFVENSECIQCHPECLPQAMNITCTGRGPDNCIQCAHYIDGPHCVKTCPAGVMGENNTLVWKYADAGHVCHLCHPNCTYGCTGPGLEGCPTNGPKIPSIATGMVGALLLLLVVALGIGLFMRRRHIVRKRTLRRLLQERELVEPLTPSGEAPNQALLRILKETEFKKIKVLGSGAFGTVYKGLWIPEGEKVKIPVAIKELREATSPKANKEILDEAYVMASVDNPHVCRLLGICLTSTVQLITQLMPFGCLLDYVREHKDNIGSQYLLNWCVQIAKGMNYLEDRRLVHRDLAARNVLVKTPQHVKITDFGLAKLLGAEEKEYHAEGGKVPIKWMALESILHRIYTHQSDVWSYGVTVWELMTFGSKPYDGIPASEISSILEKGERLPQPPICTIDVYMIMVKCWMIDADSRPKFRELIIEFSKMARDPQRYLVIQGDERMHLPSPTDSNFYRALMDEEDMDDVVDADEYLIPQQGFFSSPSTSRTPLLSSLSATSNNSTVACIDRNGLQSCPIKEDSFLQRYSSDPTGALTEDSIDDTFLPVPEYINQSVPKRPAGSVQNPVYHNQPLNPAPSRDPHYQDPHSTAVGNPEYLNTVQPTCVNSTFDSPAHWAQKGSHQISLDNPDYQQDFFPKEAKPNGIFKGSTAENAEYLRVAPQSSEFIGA

[9] = system: BaF3; assay type: cell-based; conditions: Mus musculus, dose 10-1000 nM, time 6.0 hrs
[10] = system: BaF3; assay: Inhibition of EGFR-del19 mutant in mouse BaF3 cells assessed as inhibition of S6 phosphorylation at 10 to 1000 nM incubated for 6 hrs by Western blotting analysis; assay type: cell-based; conditions: dose 10-1000 nM; outline: as §2
[11] = system: BaF3; assay: Inhibition of EGFR-C797S/T790M/del19 mutant in mouse BaF3 cells assessed as reduction in EGFR phosphorylation incubated for 6 hrs by Western blotting analysis; assay type: cell-based
[12] = Cytotoxicity against mouse Ba/F3 EGFR-Del19/T790M/C797S cells assessed as inhibition of cell viability by measuring fold change at 30 nM incubated for 72 hrs in presence of cetuximab by CellTiter-Glo assay relative to AP26113-analog alone; assay type: functional
[13] = system: Epidermal growth factor receptor (Homo sapiens), P00533 [UNDEFINED MUTATION]; conditions: PC-9, dose 10-1000 nM
[14] = system: Epidermal growth factor receptor (Homo sapiens), P00533 [UNDEFINED MUTATION]; conditions: MGH121, dose 10-1000 nM; remark: listed apart in the source
[15] = system: Epidermal growth factor receptor (Homo sapiens), P00533 [UNDEFINED MUTATION]; conditions: PC-9, dose 10-1000 nM; remark: listed apart in the source
[16] = system: BaF3; assay type: cell-based; conditions: Mus musculus, dose 10-1000 nM, time 6.0 hrs; remark: listed apart in the source
[17] = system: PC-9; assay: Inhibition of EGFR T790M/del19 mutant in human PC-9 cells assessed as reduction in ERK phosphorylation at 10 to 1000 nM by Western blotting analysis; assay type: cell-based; conditions: dose 10-1000 nM
[18] = system: PC-9; assay: Inhibition of EGFR T790M/del19 mutant in human PC-9 cells assessed as reduction in Akt phosphorylation at 10 to 1000 nM by Western blotting analysis; assay type: cell-based; conditions: dose 10-1000 nM
[19] = system: BaF3; assay: Inhibition of EGFR-T790M/del19 mutant in mouse BaF3 cells assessed as inhibition of S6 phosphorylation at 10 to 1000 nM incubated for 6 hrs by Western blotting analysis; assay type: cell-based; conditions: dose 10-1000 nM; outline: as §2
[20] = system: BaF3; assay: Inhibition of EGFR-C797S/T790M/del19 mutant in mouse BaF3 cells assessed as reduction in S6 phosphorylation incubated for 6 hrs by Western blotting analysis; assay type: cell-based; outline: as §2
[21] = system: Epidermal growth factor receptor (Homo sapiens), P00533 [UNDEFINED MUTATION]; conditions: PC-9, dose 10-1000 nM; remark: listed apart in the source
[22] = system: PC-9; assay: Inhibition of EGFR T790M/del19 mutant in human PC-9 cells assessed as reduction in EGFR phosphorylation at 10 to 1000 nM by Western blotting analysis; assay type: cell-based; conditions: dose 10-1000 nM
[23] = system: BaF3; assay: Inhibition of EGFR-C797S/T790M/del19 mutant in mouse BaF3 cells assessed as reduction in Akt phosphorylation incubated for 6 hrs by Western blotting analysis; assay type: cell-based
[24] = system: Epidermal growth factor receptor (Homo sapiens), P00533 [UNDEFINED MUTATION]; conditions: PC-9, dose 10-1000 nM; remark: listed apart in the source
[25] = system: BaF3; assay: Inhibition of EGFR-T790M/del19 mutant in mouse BaF3 cells assessed as inhibition of Akt phosphorylation at 10 to 1000 nM incubated for 6 hrs by Western blotting analysis; assay type: cell-based; conditions: dose 10-1000 nM; outline: as §2
[26] = system: Epidermal growth factor receptor (Homo sapiens), P00533 [UNDEFINED MUTATION]; conditions: PC-9, dose 10-1000 nM; remark: listed apart in the source
[27] = system: BaF3; assay: Inhibition of EGFR-del19 mutant in mouse BaF3 cells assessed as inhibition of Akt phosphorylation at 10 to 1000 nM incubated for 6 hrs by Western blotting analysis; assay type: cell-based; conditions: dose 10-1000 nM; outline: as §2
[28] = system: Epidermal growth factor receptor (Homo sapiens), P00533 [UNDEFINED MUTATION]; conditions: PC-9, dose 10-1000 nM; remark: listed apart in the source
[29] = system: Epidermal growth factor receptor (Homo sapiens), P00533 [UNDEFINED MUTATION]; conditions: PC-9, dose 10-1000 nM; remark: listed apart in the source
[30] = system: BaF3; assay: Inhibition of EGFR-T790M/del19 mutant in mouse BaF3 cells assessed as inhibition of ERK phosphorylation at 10 to 1000 nM incubated for 6 hrs by Western blotting analysis; assay type: cell-based; conditions: dose 10-1000 nM; outline: as §2
[31] = system: BaF3; assay type: cell-based; conditions: Mus musculus, dose 10-1000 nM, time 6.0 hrs; remark: listed apart in the source
[32] = system: BaF3; assay type: cell-based; conditions: Mus musculus, dose 10-1000 nM, time 6.0 hrs; remark: listed apart in the source
[33] = system: PC-9; assay: Inhibition of EGFR T790M/del19 mutant in human PC-9 cells assessed as reduction in S6 phosphorylation at 10 to 1000 nM by Western blotting analysis; assay type: cell-based; conditions: dose 10-1000 nM
[34] = system: Epidermal growth factor receptor (Homo sapiens), P00533 [UNDEFINED MUTATION]; conditions: PC-9, dose 10-1000 nM; remark: listed apart in the source
[35] = Cytotoxicity against mouse Ba/F3 EGFR-Del19/T790M/C797S cells assessed as inhibition of cell viability incubated for 72 hrs by CellTiter-Glo assay; assay type: functional, cell-based
[36] = system: Epidermal growth factor receptor (Homo sapiens), P00533 [UNDEFINED MUTATION]; conditions: MGH121, dose 10-1000 nM; remark: listed apart in the source
[37] = system: Epidermal growth factor receptor (Homo sapiens), P00533 [UNDEFINED MUTATION]; conditions: MGH121, dose 10-1000 nM; remark: listed apart in the source
[38] = system: BaF3; assay: Inhibition of EGFR-C797S/T790M/del19 mutant in mouse BaF3 cells assessed as reduction in EGFR phosphorylation at 300 nM incubated for 6 hrs by Western blotting analysis; assay type: cell-based

SMILES: COc1cc(N2CCC(N3CCN(C)CC3)CC2)ccc1Nc1ncnc(Nc2ccccc2S(=O)(=O)C(C)C)n1
inhibition [1]: inactive
inhibition [2]: inactive
inhibition [3]: inactive
inhibition [4]: inactive

SMILES: Cc1cc(Nc2ncc(Cl)c(Nc3ccccc3S(=O)(=O)C(C)C)n2)c(OC(C)C)cc1C1CCNCC1
inhibition [1]: inactive
inhibition [2]: inactive
inhibition [3]: inactive
inhibition [4]: inactive

inhibition [8]: Active
inhibition [13]: Active
inhibition [14]: Active
inhibition [15]: Active
inhibition [21]: Active
inhibition [24]: Active
inhibition [26]: Active
inhibition [28]: Active
inhibition [29]: Active
inhibition [34]: Active
inhibition [36]: Active
inhibition [37]: Active
SMILES: COc1cc(N2CCC(N(C)C)CC2)ccc1Nc1ncc(Cl)c(Nc2ccccc2P(C)(C)=O)n1
inhibition [5]: Active
inhibition [6]: Active
inhibition [7]: Active
inhibition [1]: Active
inhibition [9]: Active
inhibition [10]: Active
inhibition [11]: Active
fold change (FC) [12]: ~3
inhibition [2]: Active
inhibition [16]: Active
inhibition [17]: Active
inhibition [18]: Active
inhibition [19]: Active
inhibition [20]: Active
inhibition [22]: Active
inhibition [23]: Active
inhibition [3]: Active
inhibition [25]: Active
inhibition [27]: Active
inhibition [30]: Active
inhibition [31]: Active
inhibition [32]: Active
inhibition [4]: Active
inhibition [33]: Active
IC50 [35]: 59.1 nM

SMILES: Cc1ccc(C(=O)Nc2ccc(CN3CCN(C)CC3)c(C(F)(F)F)c2)cc1C#Cc1cnc2cccnn12
inhibition [38]: inactive

Reference: ChEMBL document CHEMBL5705906 (Nat Commun, 2017)
